Screening results: PubChem, several laboratories
RAD54 branch: inhibitors of human RAD54 branch migration, primary screen, biochemical, fluorescence, single point. RAD54 Holliday junction branch migration, FAM/BHQ fluorescence. 360,000 compounds, 0.14% hits. inhibition, % at 10.4 µM. DNA repair and recombination protein RAD54-like (Homo sapiens), Q92698;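 active = mean normalized replicate activity at least 40 and at least half of replicates scoring 40 or more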;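 note: 0% = median of neutral control wells and 100% = median of positive control wells; inhibitors cause a drop in the FAM fluorescence signal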
RAD52 inh: RAD52 DNA annealing inhibitors, primary screen, biochemical, FRET, single point, set 2 | recombinant RAD52 DNA annealing, FRET fluorescence | 360,000 compounds, 0.46% hits | AID 651710, 2012 | DNA repair protein RAD52 homolog (Homo sapiens), P43351 | inhibition, % at 18.7 µM;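 active = every replicate showing at least 50% inhibition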
UBC13 inh: UBC13 polyubiquitin chain formation inhibitors, primary screen, biochemical, TR-FRET, uHTS. Ubiquitin-conjugating enzyme E2 N (Homo sapiens), P61088. inhibition, % at 20 µM. 330,000 compounds, 0.47% hits; in the data active = inhibition above about 45%, passing the limit was not always enough
DNA FID counter: compounds displacing fluorescent DNA intercalator, primary screen, artefact control for HCV NS3 helicase inhibitor project, biochemical, FID fluorescence. inhibition, % at 7.9 µM. DNA fluorescent intercalator displacement. 290,000 compounds, 0.17% hits; in the data active = inhibition above about 37%;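 note: 0% = vehicle and 100% = reference compound; higher means more ethidium bromide displaced from hairpin DNA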
Neddylation inh: inhibitors of cullin neddylation, primary screen, biochemical, TR-FRET, uHTS, NAE and Ubc12; calls only at 25 µM; 360,000 compounds, 0.58% hits; in the data active = inhibition above about 36%
Target sequence (P61081 whole entry, looked up): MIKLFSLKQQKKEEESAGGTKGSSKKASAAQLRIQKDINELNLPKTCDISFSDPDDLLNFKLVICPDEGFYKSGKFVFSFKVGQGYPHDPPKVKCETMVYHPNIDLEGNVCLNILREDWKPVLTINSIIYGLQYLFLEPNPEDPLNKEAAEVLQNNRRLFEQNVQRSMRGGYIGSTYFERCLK
Target sequence (Q13564 whole entry, looked up): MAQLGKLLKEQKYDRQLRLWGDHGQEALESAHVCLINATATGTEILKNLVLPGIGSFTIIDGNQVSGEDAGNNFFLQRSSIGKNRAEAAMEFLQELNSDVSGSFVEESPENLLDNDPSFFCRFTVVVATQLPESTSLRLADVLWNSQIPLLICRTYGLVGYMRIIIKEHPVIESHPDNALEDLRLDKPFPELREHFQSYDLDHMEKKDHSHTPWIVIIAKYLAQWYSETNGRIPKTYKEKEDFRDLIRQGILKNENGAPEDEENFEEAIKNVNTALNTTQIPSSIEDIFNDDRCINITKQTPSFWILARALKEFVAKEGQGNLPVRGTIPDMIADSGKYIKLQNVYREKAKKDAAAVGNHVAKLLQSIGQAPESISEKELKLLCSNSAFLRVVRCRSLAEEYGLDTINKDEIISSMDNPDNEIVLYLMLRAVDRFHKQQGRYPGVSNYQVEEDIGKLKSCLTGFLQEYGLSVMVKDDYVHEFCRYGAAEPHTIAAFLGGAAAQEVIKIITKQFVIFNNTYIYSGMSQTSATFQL
Apaf-1 inh: inhibitors of human Apaf-1 apoptosome, primary screen, biochemical, DEVD-Rh110 fluorescence, uHTS | Apoptotic protease-activating factor 1 (Homo sapiens), O14727 | reconstituted apoptosome caspase-3 activity | inhibition, % at 20 µM | 330,000 compounds, 0.71% hits; active = inhibition of at least 40% at 20 µM;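 note: plate controls were DMSO wells for no effect and DEVD-CHO caspase inhibitor wells for full effect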
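Assay system – apoptosome proteins · Medium – Hepes buffer, pH 7.5 · Also added – cytochrome c with DEVD-Rh110 · Timing – 30 min compound preincubation, 50 min activation, room temperature · Detection – Rh110 fluorescence, excitation 480 nm, emission 540 nm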
Numbers without * were called inactive; i = inactive; ? = inconclusive; . = not tested or not shown; + = active, no number; ! = a repeat was not active. Most compounds without a hit are left out; they make up all but 1.6% or so of the library.

SMILES	RAD54 branch	RAD52 inh	UBC13 inh	DNA FID counter	Neddylation inh	Apaf-1 inh
Cc1nc(N2CCN(C(=O)c3ccc(Cl)cc3)CC2)c(C#N)c2c1COC(C)(C)C2	-6	.	19	-45	+	10
N#Cc1ccc(NC(=S)NC(=O)C2CCCCC2)cc1	13	-26	0	.	i	8
Cn1c(=O)[nH]c(=O)c2c1nc(N1CCCCC1)n2C/C=N/NC(=O)c1cc(Br)ccc1O	7	0	5	-10	+	1
CCCNC(=O)C[C@@H]1C[C@@H]2c3cc(NC(=O)c4ccc5c(c4)OCO5)ccc3O[C@@H]2[C@H](CO)O1	8	.	.	.	.	.
COCC(=O)N(C)C[C@H]1Oc2ncc(-c3cccc(OC)c3)cc2C(=O)N([C@@H](C)CO)C[C@H]1C	1	-5	.	.	.	.
COc1cc(CN2[C@@H]3CNC[C@H]2C3c2ccc(-c3cccc(C)c3)cc2)cc(OC)c1 (stereo not given in full)	.	59*	.	.	.	.
CC(NCC(O)COc1ccc2ccccc2c1)c1ccccc1 (stereo not given)	6	18	9	20	i	8
CCN1[C@@H]2c3ccc(/C=C/c4ccccc4)c(=O)n3C[C@H]1[C@H](CO)[C@H]2C(=O)NCc1ccccn1	2	-1	.	.	.	.
CO[C@H]1CN(C)C(=O)c2ccc(NC(=O)Nc3ccccc3)cc2OC[C@H](C)N(C(C)=O)C[C@@H]1C	.	12	.	.	.	.
CNCC[C@H](Oc1cccc2ccccc12)c1cccs1	21	26	18	41*	i	27
COc1ccc(S(=O)(=O)N(C)C[C@@H]2Oc3ccc(NC(=O)CCCN(C)C)cc3CC(=O)N([C@H](C)CO)C[C@@H]2C)cc1	.	13	.	.	.	.
O=C(O)c1cc(O)c2c(c1)[C@@H]([C@H]1c3cc(C(=O)O)cc(O)c3C(=O)c3c(O[C@@H]4O[C@H](CO)[C@@H](O)[C@H](O)[C@H]4O)cccc31)c1cccc(O[C@@H]3O[C@H](CO)[C@@H](O)[C@H](O)[C@H]3O)c1C2=O	.	.	?	.	.	99*
C[C@@H]1CN([C@H](C)CO)C(=O)c2cc(C#CCN(C)C)cnc2O[C@H]1CN(C)S(=O)(=O)c1cn(C)cn1	12	-7	.	.	.	.
CCNC(=O)C[C@H]1C=C[C@H](NS(=O)(=O)c2ccc(F)cc2)[C@@H](CO)O1	-2	-13	.	.	.	.
C[C@@H]1CN([C@@H](C)CO)C(=O)Cc2cc(NC(=O)Cc3ccccc3)ccc2O[C@H]1CN(C)Cc1ccc(Oc2ccccc2)cc1	5	-27	.	.	.	.
CCc1nc(N)c(C#N)c(-c2ccc(O)c(OC)c2)c1C	.	.	5	-9	i	3
COc1cc(OC)c(C2CC(=O)N3CN(c4ccccc4C)CSC3=C2C#N)cc1OC (stereo not given)	.	.	-30	-23	.	66*
C[C@@H]1CCCCO[C@H](CN(C)Cc2ccc(Cl)c(Cl)c2)[C@@H](C)CN([C@@H](C)CO)C(=O)c2cc(NC(=O)Nc3ccc4c(c3)OCO4)ccc2O1	-3	9	.	.	.	.
Cc1noc(C)c1S(=O)(=O)Nc1ccc2c(c1)C(=O)N([C@H](C)CO)C[C@H](C)[C@@H](CN(C)Cc1ccc(C(=O)Nc3ccccc3N)cc1)O2	.	7	.	.	.	.
O=C(Nc1ccccc1F)N1CC(=O)N2[C@@H](CO)[C@@H](c3ccc(C#CC4CC4)cc3)[C@@H]2C1	.	-23	.	.	.	.
O=C1c2cccc3c([N+](=O)[O-])ccc(c23)C(=O)N1CCc1ccccn1	2	-9	-6	0	i	-1
CCOc1ccc2oc(C(=O)NCC(c3ccco3)N(C)C)c(C)c2c1 (stereo not given)	-3	-1	10	.	+	7
S=c1[nH]nc2ccc3ccccc3n12	2	-6	.	.	+	.
COc1ccc(NC(=O)N2CCCCN3[C@@H](CO)[C@H](c4ccc(C5=CCCCC5)cc4)[C@@H]3C2)cc1	1	71*	.	.	.	.
C[C@H](CO)N1C[C@H](C)[C@H](CN(C)S(=O)(=O)c2ccc(F)cc2)Oc2ccc(NS(=O)(=O)c3cccs3)cc2CC1=O	7	-10	.	.	.	.
SMILES	RAD54 branch	RAD52 inh	UBC13 inh	DNA FID counter	Neddylation inh	Apaf-1 inh
Cc1noc(C)c1NC(=O)N[C@@H]1CC[C@H](CCNC(=O)C2CCOCC2)O[C@@H]1CO	9	8	.	.	.	.
COc1ccc(N2CSC3=C(C#N)C(c4cccc(OC)c4OC)CC(=O)N3C2)cc1 (stereo not given)	-4	7	-26	-36	i	22
CC(=O)N1[C@@H]2c3ccc(-c4ccncc4)c(=O)n3C[C@@H]2[C@@H](CO)[C@@H]1C(=O)NCc1ccccc1Cl	-1	9	.	.	.	.
O=C(Cc1cc(=O)[nH][nH]1)N/N=C/c1ccccc1Cl	.	-2	-2	-8	.	77*
CCCOc1ccc(-c2nc(C#N)c(N3CCN(C)CC3)o2)cc1	12	.	-2	9	+	7
COC(=O)c1c(C(=O)OC)c2cccc3cc(-c4ccccc4)c4ccc1c4n32	1	.	-112	-2	i	65*
COc1ccc(COCC(O)CN2CCC(C(N)=O)CC2)cc1OC (stereo not given)	.	-4	-7	-1	i	-1
COc1ccc2cc3cc(C(=O)N4CCCCCC4)oc3nc2c1	-2	.	1	-50	+	11
CCOC(=O)c1cc2c(=Cc3ccc(N(C)C)cc3)c3ccccc3n2[n+]1C	.	56*	.	.	i	.
c1ccc(-c2nc(N3CCCCCC3)c3ccccc3n2)nc1	56*	.	12	-3	i	-9
C[C@@H]1CN([C@H](C)CO)C(=O)c2cc(C#CCN(C)C)cnc2O[C@H]1CN(C)Cc1ccc(-c2ccccc2)cc1	-3	-1	.	.	.	.
CCc1ccc(Nc2ccc3nonc3c2[N+](=O)[O-])cc1	.	-28	-4	.	i	-15
CC(=O)Nc1ccc(Nc2nc(C)nc3c2nnn3Cc2ccccc2Cl)cc1	-6	-19	5	-21	.	-4
COc1ccc(S(=O)(=O)N(C)C[C@@H]2Oc3ccc(NC(=O)Cn4cnnn4)cc3C(=O)N([C@H](C)CO)C[C@@H]2C)cc1	-5	-9	.	.	.	.
